Data taken from PMC7299178 (Angewandte Chemie (International ed. in English), 2019).

How the values were obtained:
[1] = Micelle size in water by TEM and DLS; type: physicochemical
In short: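 Test material was a linear-brush diblock copolymer (PMMA block plus a peptide-acrylamide/DMA brush block), self-assembled into micelles in water. Particle diameter was measured by TEM imaging, and hydrodynamic diameter by DLS. TEM images were also taken after thermolysin treatment (thermolysin cleaves the Gly–Leu amide bond of the peptide side chains).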

thermolysin = thermolysin (Bacillus thermoproteolyticus, UniProt P00800)
thermolysin, sequence (P00800 233-548, species assumed): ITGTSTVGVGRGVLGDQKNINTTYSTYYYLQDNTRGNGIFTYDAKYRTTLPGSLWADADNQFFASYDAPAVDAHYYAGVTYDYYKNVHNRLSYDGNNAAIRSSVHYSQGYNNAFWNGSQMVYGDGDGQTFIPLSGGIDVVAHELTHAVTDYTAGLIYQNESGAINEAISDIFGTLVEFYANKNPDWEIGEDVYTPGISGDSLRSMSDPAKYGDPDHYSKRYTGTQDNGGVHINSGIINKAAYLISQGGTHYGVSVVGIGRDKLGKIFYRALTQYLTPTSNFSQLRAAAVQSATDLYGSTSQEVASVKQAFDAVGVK

## PMMA90-b-poly(PepAm21-co-DMA63) [P8]
[1]; micelles in water, dynamic light scattering
  hydrodynamic diameter (DLS): 28 nm
[1]; spherical micelles assembled in water, transmission electron microscope
  micelle diameter (TEM): 24 nm
thermolysin; TEM and DLS, spherical micelles before treatment
  morphology change of micelles upon treatment with thermolysin: underwent a phase transition into a worm-like phase
thermolysin; same cleavage conditions, thermolysin pretreated with ethylenediaminetetraacetic acid, DLS
  change of particle diameter with deactivated thermolysin: no change in diameter
